From ChEMBL document CHEMBL4145461, “Novel non-sulfonamide 5-HT6 receptor partial inverse agonist in a group of imidazo[4,5-b]pyridines with cognition enhancing properties” (Eur J Med Chem, 2018)

How the values were obtained:
[1] = biological target: 5-hydroxytryptamine receptor 7 (Homo sapiens, UniProt P34969); assay: Displacement of [3H]-5-CT from human 5HT7BR expressed in HEK293 cell membranes after 1 hr by microbeta counting method
Procedure, shortened: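 HEK293 (5-HT1A, 5-HT6, 5-HT7b, D2L) or CHO-K1 (5-HT2A) membranes, all Tris–HCl with 4 mM MgCl2 plus receptor-specific EDTA/pargyline/ascorbate (D2L adds NaCl, KCl, CaCl2). Nonspecific binding: 10 μM 5-HT (5-HT1A, 5-HT7), chlorpromazine (5-HT2A), methiothepine (5-HT6), haloperidol (D2L). Triplicate, 7–8 concentrations (10⁻¹¹–10⁻⁴ M), filtration; Ki via Cheng–Prusoff, mean of three experiments. Incubation 1 h 37 °C; 5-HT1A 1 h and 5-HT2A 1.5 h, room temperature.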

[2] = biological target: T1, alpha-1 adrenergic receptor (Rattus norvegicus, UniProt P15823+P23944+P43140); assay: Displacement of [3H]prazosin from rat brain alpha-1 adrenergic receptor at 1 uM after 60 mins by scintillation counting relative to control; details: rat brain alpha-1 adrenergic receptor preparation, probe [3H]prazosin
T1 sequence (P15823 whole entry): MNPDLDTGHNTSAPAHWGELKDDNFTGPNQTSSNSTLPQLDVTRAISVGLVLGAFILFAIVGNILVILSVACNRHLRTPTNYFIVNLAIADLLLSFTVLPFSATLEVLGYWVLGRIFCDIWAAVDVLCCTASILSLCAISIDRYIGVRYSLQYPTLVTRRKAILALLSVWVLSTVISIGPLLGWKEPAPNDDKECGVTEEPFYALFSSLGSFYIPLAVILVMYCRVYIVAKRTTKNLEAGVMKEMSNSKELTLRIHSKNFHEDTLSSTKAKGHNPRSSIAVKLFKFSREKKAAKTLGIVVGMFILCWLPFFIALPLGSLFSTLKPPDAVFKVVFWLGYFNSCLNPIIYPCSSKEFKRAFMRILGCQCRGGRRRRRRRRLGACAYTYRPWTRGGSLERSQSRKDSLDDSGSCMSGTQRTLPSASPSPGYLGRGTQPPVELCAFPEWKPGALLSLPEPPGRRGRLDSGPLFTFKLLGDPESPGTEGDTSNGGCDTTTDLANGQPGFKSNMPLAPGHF
T1 sequence (P23944 whole entry): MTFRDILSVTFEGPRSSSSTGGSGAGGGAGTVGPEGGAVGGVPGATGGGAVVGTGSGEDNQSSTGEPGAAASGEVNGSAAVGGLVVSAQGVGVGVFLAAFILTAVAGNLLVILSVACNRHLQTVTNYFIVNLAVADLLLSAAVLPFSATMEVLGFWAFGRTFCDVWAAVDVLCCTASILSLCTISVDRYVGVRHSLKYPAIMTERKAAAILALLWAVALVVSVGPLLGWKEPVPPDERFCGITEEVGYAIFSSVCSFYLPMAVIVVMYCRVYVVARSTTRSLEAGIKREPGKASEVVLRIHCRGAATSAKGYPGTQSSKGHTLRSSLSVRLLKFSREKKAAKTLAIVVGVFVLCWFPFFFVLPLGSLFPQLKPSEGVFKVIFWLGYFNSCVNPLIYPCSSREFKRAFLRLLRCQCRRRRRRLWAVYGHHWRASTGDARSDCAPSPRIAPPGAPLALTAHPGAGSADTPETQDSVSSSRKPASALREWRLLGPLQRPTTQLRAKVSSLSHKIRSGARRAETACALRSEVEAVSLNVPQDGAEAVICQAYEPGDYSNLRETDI
T1 sequence (P43140 whole entry): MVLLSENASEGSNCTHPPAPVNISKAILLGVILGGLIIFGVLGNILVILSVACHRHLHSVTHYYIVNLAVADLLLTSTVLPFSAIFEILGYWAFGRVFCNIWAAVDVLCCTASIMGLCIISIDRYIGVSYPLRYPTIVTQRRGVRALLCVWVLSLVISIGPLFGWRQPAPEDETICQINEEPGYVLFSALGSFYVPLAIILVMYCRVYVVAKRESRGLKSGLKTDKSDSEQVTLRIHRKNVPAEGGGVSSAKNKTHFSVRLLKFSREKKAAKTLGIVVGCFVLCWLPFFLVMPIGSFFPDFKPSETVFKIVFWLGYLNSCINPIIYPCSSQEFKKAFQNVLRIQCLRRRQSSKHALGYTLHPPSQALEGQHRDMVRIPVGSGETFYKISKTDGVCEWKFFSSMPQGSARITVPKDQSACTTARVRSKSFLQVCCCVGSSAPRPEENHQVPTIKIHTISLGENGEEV

[3] = biological target: Sodium-dependent serotonin transporter (Homo sapiens) (UniProt P31645); assay: Displacement of [3H]imipramine from recombinant human SERT at 1 uM after 60 mins by scintillation counting relative to control
hERG (KCNH2) = hERG (KCNH2) (Homo sapiens, UniProt Q12809); assay: Displacement of [3H]Dofetilide from recombinant human ERG at 1 uM after 60 mins by scintillation counting relative to control; details: probe [3H]Dofetilide
Cytochrome P450 2D6 = Cytochrome P450 2D6 (Homo sapiens, UniProt P10635); assay: Inhibition of CYP2D6 (unknown origin) at 0.025 to 25 uM after 2 hrs by firefly luciferase-luminescence based P450-glo assay; format: ADME
Procedure, shortened: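 Recombinant CYP3A4 or CYP2D6 incubated 2 h with test compound (0.025–25 μM final) and an isoform-specific luciferin derivative. Firefly luciferase then added, and luminescence is proportional to D-luciferin formed. Reference inhibitors: ketoconazole (CYP3A4) and quinidine (CYP2D6, 0.1–100 nM).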

[4] = Tmax in Wistar rat at 10 mg/kg, po administered as single dose by LC/MS analysis; format: ADME, organism-based; details: in vivo
Procedure, shortened: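 Male Wistar rats (229–272 g), fasted 16 h before and 4 h after dosing, given 10 mg/kg orally in water. Four rats per time point at 15 min, 30 min, 1, 2, 4 and 8 h. Plasma (K3EDTA) and brain homogenate collected and analysed by LC-MS/MS.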

Sequence of Sodium-dependent serotonin transporter (Homo sapiens) (P31645 whole entry, looked up): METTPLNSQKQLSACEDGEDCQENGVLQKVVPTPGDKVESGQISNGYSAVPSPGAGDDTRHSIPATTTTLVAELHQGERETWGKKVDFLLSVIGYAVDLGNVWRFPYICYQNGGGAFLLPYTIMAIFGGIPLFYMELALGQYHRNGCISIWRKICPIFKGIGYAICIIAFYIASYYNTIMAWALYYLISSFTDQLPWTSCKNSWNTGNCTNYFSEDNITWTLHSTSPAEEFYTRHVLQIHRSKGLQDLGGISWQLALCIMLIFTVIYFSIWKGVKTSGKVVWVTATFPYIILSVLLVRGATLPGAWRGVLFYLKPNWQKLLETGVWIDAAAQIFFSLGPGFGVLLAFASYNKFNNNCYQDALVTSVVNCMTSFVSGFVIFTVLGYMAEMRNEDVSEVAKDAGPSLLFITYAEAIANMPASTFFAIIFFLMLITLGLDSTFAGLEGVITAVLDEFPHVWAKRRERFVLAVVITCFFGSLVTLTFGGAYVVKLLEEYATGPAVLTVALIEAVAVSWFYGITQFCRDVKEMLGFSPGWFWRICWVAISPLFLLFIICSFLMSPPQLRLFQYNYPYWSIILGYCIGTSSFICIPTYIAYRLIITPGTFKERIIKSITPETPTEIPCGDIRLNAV
Sequence of hERG (KCNH2) (Q12809 whole entry): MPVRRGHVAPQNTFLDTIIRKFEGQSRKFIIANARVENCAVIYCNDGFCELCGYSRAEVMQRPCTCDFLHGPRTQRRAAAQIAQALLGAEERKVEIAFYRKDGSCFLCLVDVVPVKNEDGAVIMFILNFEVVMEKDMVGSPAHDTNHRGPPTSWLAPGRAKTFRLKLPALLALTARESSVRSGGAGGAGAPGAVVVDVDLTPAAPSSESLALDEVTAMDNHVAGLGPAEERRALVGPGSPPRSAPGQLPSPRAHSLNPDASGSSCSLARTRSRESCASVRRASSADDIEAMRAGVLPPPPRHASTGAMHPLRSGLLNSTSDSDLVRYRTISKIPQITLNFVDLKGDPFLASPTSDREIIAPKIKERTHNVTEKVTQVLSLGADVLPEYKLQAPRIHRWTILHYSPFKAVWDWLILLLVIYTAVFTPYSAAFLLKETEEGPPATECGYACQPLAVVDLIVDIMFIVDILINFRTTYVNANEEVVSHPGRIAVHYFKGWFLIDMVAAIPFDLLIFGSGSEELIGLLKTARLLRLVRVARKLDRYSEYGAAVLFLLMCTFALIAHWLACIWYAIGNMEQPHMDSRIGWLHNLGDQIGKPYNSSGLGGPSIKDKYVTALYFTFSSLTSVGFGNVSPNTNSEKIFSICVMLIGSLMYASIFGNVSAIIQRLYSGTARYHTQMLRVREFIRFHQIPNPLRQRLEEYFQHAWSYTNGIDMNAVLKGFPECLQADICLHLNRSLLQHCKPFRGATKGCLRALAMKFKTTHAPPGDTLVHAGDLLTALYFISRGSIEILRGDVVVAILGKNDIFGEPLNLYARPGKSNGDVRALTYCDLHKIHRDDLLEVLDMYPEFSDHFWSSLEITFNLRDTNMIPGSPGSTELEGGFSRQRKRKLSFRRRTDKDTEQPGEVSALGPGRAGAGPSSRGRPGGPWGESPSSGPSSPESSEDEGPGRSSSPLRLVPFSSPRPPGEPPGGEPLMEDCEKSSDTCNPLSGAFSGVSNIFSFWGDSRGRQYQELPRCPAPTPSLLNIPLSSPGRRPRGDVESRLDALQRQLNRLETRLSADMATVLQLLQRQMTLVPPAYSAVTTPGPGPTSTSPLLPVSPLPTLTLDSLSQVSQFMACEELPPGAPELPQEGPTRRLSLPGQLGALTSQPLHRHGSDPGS
Sequence of Cytochrome P450 2D6 (P10635 whole entry, canonical isoform): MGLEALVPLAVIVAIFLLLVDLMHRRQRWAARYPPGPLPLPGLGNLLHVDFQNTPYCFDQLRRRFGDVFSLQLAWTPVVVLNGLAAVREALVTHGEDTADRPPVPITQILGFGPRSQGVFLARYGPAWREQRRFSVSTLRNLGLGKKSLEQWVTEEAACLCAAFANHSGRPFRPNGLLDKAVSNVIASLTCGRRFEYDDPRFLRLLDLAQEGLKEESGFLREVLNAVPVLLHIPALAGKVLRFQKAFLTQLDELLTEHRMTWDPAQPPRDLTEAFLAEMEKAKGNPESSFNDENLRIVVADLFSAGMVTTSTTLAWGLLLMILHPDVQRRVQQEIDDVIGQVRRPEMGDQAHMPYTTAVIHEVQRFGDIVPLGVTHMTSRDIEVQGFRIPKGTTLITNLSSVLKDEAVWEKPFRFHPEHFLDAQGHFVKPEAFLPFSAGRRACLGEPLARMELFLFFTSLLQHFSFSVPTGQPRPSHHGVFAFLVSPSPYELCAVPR
Sequence of 5-hydroxytryptamine receptor 7 (P34969 whole entry): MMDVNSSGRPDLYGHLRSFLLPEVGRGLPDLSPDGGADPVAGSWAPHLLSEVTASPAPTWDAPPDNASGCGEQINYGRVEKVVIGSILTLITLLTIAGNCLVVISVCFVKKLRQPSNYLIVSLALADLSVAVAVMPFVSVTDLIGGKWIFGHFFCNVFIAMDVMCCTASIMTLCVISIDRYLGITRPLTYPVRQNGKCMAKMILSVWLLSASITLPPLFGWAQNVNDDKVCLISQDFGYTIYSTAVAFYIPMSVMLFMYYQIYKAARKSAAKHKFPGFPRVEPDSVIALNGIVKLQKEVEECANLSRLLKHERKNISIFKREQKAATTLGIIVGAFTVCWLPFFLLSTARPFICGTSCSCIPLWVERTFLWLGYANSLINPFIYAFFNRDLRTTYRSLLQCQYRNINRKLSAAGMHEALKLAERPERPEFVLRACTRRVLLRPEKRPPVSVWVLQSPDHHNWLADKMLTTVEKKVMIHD

## CCc1nc2c(N3CCNCC3)ccnc2n1Cc1cccc(F)c1
[1]
  Ki: 12.3 µM
[2]
  inhibition at 1 h, 1 µM: 0.2%
[3]
  inhibition: 1.9%
hERG (KCNH2)
  inhibition at 1 h, 1 µM: -6.1%
Cytochrome P450 2D6
  inhibition (INH): Not Active
[4]
  Tmax: 15 min
